Source: ChEMBL document CHEMBL1131181, “Abasic analogues of TSAO-T as the first sugar derivatives that specifically inhibit HIV-1 reverse transcriptase” (J Med Chem, 1998)

How the values were obtained:
CCRF-CEM = assay: compound was tested for cytostatic concentration against mock infected cells of CEM cell line; type: functional; details: Homo sapiens
How it was run: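 Uninfected CEM cells at 250 000 cells/mL were cultured with compound dilutions for 4 days at 37 °C. CC₅₀ is the concentration that inhibits CEM cell proliferation by 50%.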

MT4 [1] = assay: compound was tested for antiviral activity against HIV-2 ([…]) in MT-4 cell line, activity expressed as concentration required to protect 50% of the virus-infected cells against destruction by the virus.; type: functional, cell-based; details: Homo sapiens
MT4 [2] = assay: Cytostatic concentration test against mock infected human cells of MT-4 cell line; type: functional
How it was run: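 MT-4 cells at 5 × 10⁵ cells/mL, mock-infected, combined with compound dilutions and held 5 days at 37 °C. Viable cells were counted in a blood-cell-counting chamber after Trypan blue staining. CC₅₀ is the concentration that cuts the viable cell number by 50%.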

[3] = tested on: Human immunodeficiency virus 2; assay: In vitro antiviral activity against HIV-2 (ROD) in CEM (human leukemia) cells.; type: functional, organism-based; details: Human immunodeficiency virus 2, CCRF-CEM
How it was run: (§1)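 CEM cells at 250 000 cells/mL were infected with HIV-1(III_B) or HIV-2(ROD) at 100 CCID₅₀/mL, then added to compound dilutions. After 4 days at 37 °C, cultures were scored for syncytium formation. EC₅₀ is the concentration that inhibits syncytium formation by 50%.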

[4] = tested on: Human immunodeficiency virus 1; assay: In vitro antiviral activity against HIV-1 (IIIB) in CEM (human leukemia) cells.; type: functional, organism-based; details: Human immunodeficiency virus 1, CCRF-CEM; how it was run: as §1
[5] = tested on: Human immunodeficiency virus 1; assay: compound was tested for antiviral activity against HIV-1 (3B) in MT-4 cell line, activity expressed as concentration required to protect 50% of the virus-infected cells against destruction by the virus.; type: functional, organism-based; details: Human immunodeficiency virus 1, MT4

| SMILES | EC50 [3] | EC50 [4] | EC50 [5] | CC50 (CCRF-CEM) | EC50 (MT4 [1]) | CC50 (MT4 [2]) |
| --- | --- | --- | --- | --- | --- | --- |
| CC(C)(C)[Si](C)(C)OC[C@H]1O[C@@H](n2ccc(=O)[nH]c2=O)[C@H](O[Si](C)(C)C(C)(C)C)C12OS(=O)(=O)C=C2N (stereo not given in full) |  |  | 0.18 µM |  | > 20 µM | 13 µM |
| CC(C)(C)[Si](C)(C)OC[C@H]1O[C@@H](OCc2ccccc2)[C@H](O[Si](C)(C)C(C)(C)C)[C@]12OS(=O)(=O)C=C2N | > 6.4 µM | > 6.4 µM | 4.9 µM | 11 µM | > 6.4 µM | 12 µM |
| Cc1cn([C@@H]2O[C@H](CO[Si](C)(C)C(C)(C)C)C3(OS(=O)(=O)C=C3N)[C@H]2O[Si](C)(C)C(C)(C)C)c(=O)[nH]c1=O (stereo not given in full) | > 20 µM | 0.06 µM | 0.06 µM |  | > 20 µM | 14 µM |
| CC(C)(C)[Si](C)(C)OC[C@H]1O[C@H](NC(N)=O)[C@H](O[Si](C)(C)C(C)(C)C)[C@]12OS(=O)(=O)C=C2N | > 50 µM | 57 µM | > 250 µM | 203 µM | > 250 µM | > 250 µM |
| CC(C)(C)[Si](C)(C)OC[C@H]1O[C@@H](NC(=O)NC(=O)c2ccccc2)[C@H](O[Si](C)(C)C(C)(C)C)[C@]12OS(=O)(=O)C=C2N | > 50 µM | 7 µM | 16 µM | 48 µM | > 50 µM | 90 µM |
| CC(C)(C)[Si](C)(C)OC[C@H]1O[C@H](NC(=O)NC(=O)c2ccccc2)[C@H](O[Si](C)(C)C(C)(C)C)[C@]12OS(=O)(=O)C=C2N | > 250 µM | > 250 µM | > 250 µM | 24 µM | > 250 µM | > 250 µM |
| COC1OC(CO[Si](C)(C)C(C)(C)C)C2(OS(=O)(=O)C=C2N)C1O[Si](C)(C)C(C)(C)C (stereo not given) |  |  | 21 µM |  | > 200 µM | > 200 µM |
| C=C(C)C(=O)NC(=O)N[C@H]1O[C@H](CO[Si](C)(C)C(C)(C)C)[C@@]2(OS(=O)(=O)C=C2N)[C@H]1O[Si](C)(C)C(C)(C)C | > 6.5 µM | > 6.5 µM | > 1.3 µM | 6.4 µM | > 1.3 µM | 2.7 µM |
| COC(=O)c1ccccc1NC(=O)N[C@H]1O[C@H](CO[Si](C)(C)C(C)(C)C)[C@@]2(OS(=O)(=O)C=C2N)[C@H]1O[Si](C)(C)C(C)(C)C | > 10 µM | 4.5 µM | 5.3 µM | 22 µM | > 10 µM | 26 µM |
| CCNC(=O)N[C@@H]1O[C@H](CO[Si](C)(C)C(C)(C)C)[C@@]2(OS(=O)(=O)C=C2N)[C@H]1O[Si](C)(C)C(C)(C)C.CCNC(=O)N[C@H]1O[C@H](CO[Si](C)(C)C(C)(C)C)[C@@]2(OS(=O)(=O)C=C2N)[C@H]1O[Si](C)(C)C(C)(C)C | > 10 µM | > 10 µM | > 10 µM | 20 µM | > 10 µM | 19 µM |
| CC(C)(C)[Si](C)(C)OC[C@H]1O[C@@H](N=[N+]=[N-])[C@H](O[Si](C)(C)C(C)(C)C)[C@]12OS(=O)(=O)C=C2N | > 200 µM | > 200 µM | > 200 µM | > 200 µM | > 200 µM | > 200 µM |
| CC(C)(C)[Si](C)(C)OC[C@H]1O[C@@H](NC(=S)Nc2ccccc2)[C@H](O[Si](C)(C)C(C)(C)C)[C@]12OS(=O)(=O)C=C2N | > 2 µM | > 2 µM | > 2 µM | 4.1 µM | > 2 µM | 3.7 µM |
| CC(C)(C)[Si](C)(C)OC[C@H]1O[C@@H](NC(=O)Nc2ccccc2)[C@H](O[Si](C)(C)C(C)(C)C)[C@]12OS(=O)(=O)C=C2N | > 10 µM | > 10 µM | 5.1 µM | 10 µM | > 10 µM | 14 µM |
| CC(=O)N[C@H]1O[C@H](CO[Si](C)(C)C(C)(C)C)[C@@]2(OS(=O)(=O)C=C2N)[C@H]1O[Si](C)(C)C(C)(C)C | > 8 µM | > 8 µM | > 8 µM |  | > 8 µM | 16 µM |
| CC(C)(C)[Si](C)(C)OC[C@H]1O[C@@H](NC(N)=O)[C@H](O[Si](C)(C)C(C)(C)C)[C@]12OS(=O)(=O)C=C2N | > 50 µM | 90 µM | 90 µM | > 250 µM | > 250 µM | > 250 µM |
| CC(C)(C)[Si](C)(C)OC[C@H]1O[C@@H](N)[C@H](O[Si](C)(C)C(C)(C)C)[C@]12OS(=O)(=O)C=C2N | > 10 µM | > 10 µM | > 10 µM | 16 µM | > 10 µM | 21 µM |

Second part, led by results:

| EC50 [3] | EC50 [4] | EC50 [5] | SMILES | CC50 (CCRF-CEM) | EC50 (MT4 [1]) | CC50 (MT4 [2]) |
| --- | --- | --- | --- | --- | --- | --- |
| > 6.5 µM | 0.56 µM | 0.59 µM | C=C(C)C(=O)NC(=O)N[C@@H]1O[C@H](CO[Si](C)(C)C(C)(C)C)[C@@]2(OS(=O)(=O)C=C2N)[C@H]1O[Si](C)(C)C(C)(C)C | 6.1 µM | > 6.5 µM | 8.6 µM |
| > 6.4 µM | > 6.4 µM | 4.6 µM | CC(C)(C)[Si](C)(C)OC[C@H]1O[C@@H](OCc2ccccc2)[C@H](O[Si](C)(C)C(C)(C)C)[C@@]12OS(=O)(=O)C=C2N | 11 µM | > 6.4 µM | 13 µM |
| > 2 µM | > 2 µM | 4.2 µM | CSc1ccc(NC(=O)N[C@H]2O[C@H](CO[Si](C)(C)C(C)(C)C)[C@@]3(OS(=O)(=O)C=C3N)[C@H]2O[Si](C)(C)C(C)(C)C)cc1 | 6.4 µM | > 10 µM | 17 µM |
|  | 0.31 µM | 0.92 µM | CC(C)(C)[Si](C)(C)OC[C@H]1O[C@@H](N2CCC(=O)NC2=O)[C@H](O[Si](C)(C)C(C)(C)C)[C@]12OS(=O)(=O)C=C2N | 19 µM | > 2 µM | 21 µM |
| > 2 µM | > 2 µM | 3.1 µM | COC(=O)c1ccccc1NC(=O)N[C@@H]1O[C@H](CO[Si](C)(C)C(C)(C)C)[C@@]2(OS(=O)(=O)C=C2N)[C@H]1O[Si](C)(C)C(C)(C)C | 3.8 µM | > 2 µM | 17 µM |
| > 2 µM | 0.65 µM | 0.59 µM | CC(C)(C)[Si](C)(C)OC[C@H]1O[C@H](NC(=O)Nc2ccccc2)[C@H](O[Si](C)(C)C(C)(C)C)[C@]12OS(=O)(=O)C=C2N | 4.2 µM | > 2 µM | 4.3 µM |
| > 10 µM | 5 µM | 4.5 µM | CSc1ccc(NC(=O)N[C@@H]2O[C@H](CO[Si](C)(C)C(C)(C)C)[C@@]3(OS(=O)(=O)C=C3N)[C@H]2O[Si](C)(C)C(C)(C)C)cc1 | 22 µM | > 10 µM | 29 µM |
| > 8 µM | 2.6 µM | 2.6 µM | CC(=O)N[C@@H]1O[C@H](CO[Si](C)(C)C(C)(C)C)[C@@]2(OS(=O)(=O)C=C2N)[C@H]1O[Si](C)(C)C(C)(C)C |  | > 8 µM | 13 µM |
| > 10 µM | 0.65 µM | 0.89 µM | CC(=O)NC(=O)N[C@@H]1O[C@H](CO[Si](C)(C)C(C)(C)C)[C@@]2(OS(=O)(=O)C=C2N)[C@H]1O[Si](C)(C)C(C)(C)C | 15 µM | > 10 µM | 26 µM |
